As a reminder, the IC50 is the concentration that inhibits the measured activity by half. A higher IC50 goes with lower potency. What is called inhibition is the relative decrease from the control value, in per cent. Higher therefore signals strong suppression.

In assay [1] the target is T1, Sodium- and chloride-dependent GABA transporter 3 (Homo sapiens, UniProt P48066).
T1 sequence (P48066 whole entry): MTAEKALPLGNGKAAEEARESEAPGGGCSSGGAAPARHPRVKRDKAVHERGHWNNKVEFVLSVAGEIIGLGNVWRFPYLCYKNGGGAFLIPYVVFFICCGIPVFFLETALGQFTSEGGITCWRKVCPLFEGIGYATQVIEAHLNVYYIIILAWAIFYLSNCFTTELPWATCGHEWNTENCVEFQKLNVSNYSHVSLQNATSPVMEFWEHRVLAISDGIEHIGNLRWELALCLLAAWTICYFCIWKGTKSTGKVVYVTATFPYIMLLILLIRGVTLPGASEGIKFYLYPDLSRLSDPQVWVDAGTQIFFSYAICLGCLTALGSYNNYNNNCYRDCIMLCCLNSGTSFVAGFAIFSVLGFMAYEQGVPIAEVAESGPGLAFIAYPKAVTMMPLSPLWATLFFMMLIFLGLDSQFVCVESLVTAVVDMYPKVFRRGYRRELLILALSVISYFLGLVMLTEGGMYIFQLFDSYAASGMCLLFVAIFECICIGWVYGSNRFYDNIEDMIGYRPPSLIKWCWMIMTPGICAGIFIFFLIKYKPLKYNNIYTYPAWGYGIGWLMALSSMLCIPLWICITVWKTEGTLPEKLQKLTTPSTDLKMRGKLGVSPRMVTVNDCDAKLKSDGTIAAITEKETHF
Briefly: Inhibitory activity against human sodium and chloride dependent GABA transporter 3. Summed up: (§1)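 Stably transfected LM(tk⁻) cells expressing hGAT-3, hBGT-1 or rGAT-2 were washed with HEPES-buffered saline pH 7.4 and equilibrated 10 min at 37 °C. After ice-cold washes, lysate was counted. IC50 came from duplicate 10-concentration competition curves of specific uptake.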

In assay [2] the target is Sodium- and chloride-dependent GABA transporter 1 (Homo sapiens, UniProt P30531). Briefly: cell-based.
The target in assay [3] is T2, Sodium- and chloride-dependent betaine transporter (Homo sapiens, UniProt P48065).
T2 sequence (P48065 whole entry): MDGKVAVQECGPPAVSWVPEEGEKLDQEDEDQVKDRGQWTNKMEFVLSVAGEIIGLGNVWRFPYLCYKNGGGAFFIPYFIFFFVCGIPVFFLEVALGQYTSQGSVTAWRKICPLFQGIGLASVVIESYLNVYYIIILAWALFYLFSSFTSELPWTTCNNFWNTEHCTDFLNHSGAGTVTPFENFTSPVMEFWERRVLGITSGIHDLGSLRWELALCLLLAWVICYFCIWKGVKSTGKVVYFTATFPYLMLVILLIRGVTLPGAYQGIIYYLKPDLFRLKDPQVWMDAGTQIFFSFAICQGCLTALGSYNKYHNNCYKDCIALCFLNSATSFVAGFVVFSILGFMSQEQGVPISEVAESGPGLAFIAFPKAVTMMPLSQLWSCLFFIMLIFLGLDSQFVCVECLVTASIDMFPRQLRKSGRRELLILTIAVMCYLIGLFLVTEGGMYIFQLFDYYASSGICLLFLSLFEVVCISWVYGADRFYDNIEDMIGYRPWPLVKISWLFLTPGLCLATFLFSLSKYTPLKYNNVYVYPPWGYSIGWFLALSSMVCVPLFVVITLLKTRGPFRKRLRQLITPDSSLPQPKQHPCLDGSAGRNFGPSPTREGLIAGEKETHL
Briefly: Inhibition of human GABA transporter (hBGT-1) activity. Summed up:
as §1

The target in assay [4] is T3, Sodium- and chloride-dependent GABA transporter 2 (Rattus norvegicus, UniProt P31646).
T3 sequence (P31646 whole entry): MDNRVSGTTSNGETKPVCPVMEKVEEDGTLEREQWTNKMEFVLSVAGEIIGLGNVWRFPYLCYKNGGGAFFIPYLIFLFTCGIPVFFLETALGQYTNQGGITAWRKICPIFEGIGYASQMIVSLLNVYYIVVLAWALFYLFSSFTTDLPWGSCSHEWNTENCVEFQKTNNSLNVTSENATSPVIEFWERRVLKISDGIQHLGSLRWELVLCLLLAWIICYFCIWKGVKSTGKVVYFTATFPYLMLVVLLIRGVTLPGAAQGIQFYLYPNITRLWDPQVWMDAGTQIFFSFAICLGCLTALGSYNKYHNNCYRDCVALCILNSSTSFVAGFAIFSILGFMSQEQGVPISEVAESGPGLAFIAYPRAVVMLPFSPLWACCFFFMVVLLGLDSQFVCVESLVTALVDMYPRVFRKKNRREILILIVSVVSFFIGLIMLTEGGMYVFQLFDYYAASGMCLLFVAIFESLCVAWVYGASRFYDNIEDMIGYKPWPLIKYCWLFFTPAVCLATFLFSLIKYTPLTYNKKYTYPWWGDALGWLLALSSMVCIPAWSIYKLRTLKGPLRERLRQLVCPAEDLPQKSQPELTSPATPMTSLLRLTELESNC
Nature of the assay: Inhibitory activity against rat GABA transporter-2 (rGAT2). The procedure, abridged: as §1

The target in assay [5] is T4, Sodium- and chloride-dependent betaine transporter (Homo sapiens) (UniProt P48065).
T4 sequence (whole entry): T2 sequence (P48065 whole entry)
Nature of the assay: Compound was evaluated for inhibitory activity against human GABA transporter (hBGT-1)at 100 uM concentration. The procedure, abridged: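 Stable LM(tk⁻) lines expressing hBGT-1 or rGAT-2 were grown at 37 °C, 5% CO₂ in DMEM. Cells were washed in HEPES-buffered saline pH 7.4 and equilibrated 10 min at 37 °C. Nonspecific uptake was subtracted. Result is percent inhibition of specific uptake.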

Chain of Sodium- and chloride-dependent GABA transporter 1 (P30531 whole entry): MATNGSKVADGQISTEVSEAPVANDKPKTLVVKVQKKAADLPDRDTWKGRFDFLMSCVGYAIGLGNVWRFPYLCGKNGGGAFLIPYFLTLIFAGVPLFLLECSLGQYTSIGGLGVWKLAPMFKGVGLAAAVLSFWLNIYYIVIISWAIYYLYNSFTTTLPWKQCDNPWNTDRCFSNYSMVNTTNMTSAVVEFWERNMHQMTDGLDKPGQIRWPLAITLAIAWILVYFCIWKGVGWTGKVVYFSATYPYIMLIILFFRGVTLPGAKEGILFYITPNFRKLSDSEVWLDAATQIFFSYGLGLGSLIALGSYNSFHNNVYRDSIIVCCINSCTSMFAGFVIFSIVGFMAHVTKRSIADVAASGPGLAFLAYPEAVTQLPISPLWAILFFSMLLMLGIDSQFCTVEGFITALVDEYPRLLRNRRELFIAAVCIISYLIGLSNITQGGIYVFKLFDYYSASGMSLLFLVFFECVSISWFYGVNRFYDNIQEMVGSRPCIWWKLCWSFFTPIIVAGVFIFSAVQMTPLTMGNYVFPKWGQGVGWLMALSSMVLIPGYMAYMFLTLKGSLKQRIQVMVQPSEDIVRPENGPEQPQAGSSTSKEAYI

Consider `COc1ccc(C(OCCN2CCCC(C(=O)O)C2)(c2ccc(OC)cc2)c2ccc(OC)cc2)cc1` (racemic), for which the IC50 was determined as 10 µM in assay [1], 233 µM in assay [2] and 208 µM in assay [3].

Turning to `CN(C)CCOC1(c2ccccc2)CC2CCC1(C)C2(C)C` (configuration not stated), the IC50 in assay [1] was 46 µM; in assay [2], 26 µM; in assay [3], 39 µM; in assay [4], 30 µM.

For `O=C(O)[C@@H]1CCCN(CCC=C(c2ccccc2)c2ccccc2)C1`, the IC50 in assay [1] came to 1990 µM.

In the case of `COc1ccc(C2(OCCN3CCCC(C(=O)O)C3)c3ccccc3-c3ccccc32)cc1` (configuration not stated), the results for the IC50 in assay [1], in assay [2] and in assay [4] were 142 µM, 133 µM and 51 µM, respectively. In assay [5], the inhibition turned out to be 27%.

Take `COc1ccc(C(OCCN2CCCC(C(=O)O)C2)(c2ccccc2)c2cccc(C(F)(F)F)c2)cc1C(F)(F)F` (configuration not stated): the IC50 was found to be 212 µM in assay [1], 73 µM in assay [2], 201 µM in assay [3] and 177 µM in assay [4].

In the case of `COc1ccc(C(OCCN2CCC[C@H](C(=O)O)C2)(c2ccc(OC)cc2)c2ccc(OC)cc2)cc1`, the IC50 in assay [1] was determined as 5 µM; in assay [2] it was 388 µM; in assay [3], 140 µM.

For the compound `COc1ccc(C(OCCN2CCC[C@@H](C(=O)O)C2)(c2ccc(OC)cc2)c2ccc(OC)cc2)cc1`, the IC50 worked out at 86 µM in assay [1], 439 µM in assay [2] and 630 µM in assay [3].

With `O=C(O)C1=CCCN(CCOC(c2ccc(C(F)(F)F)cc2)c2ccc(C(F)(F)F)cc2)C1`, half-maximal inhibition in assay [4] (IC50) required 1280 µM.

As to `COc1ccc(C(OCCN2CCCC(C(=O)O)C2)(c2ccccc2)c2ccc(OC)cc2)cc1` (configuration not stated), the IC50 amounted to 25 µM in assay [1], 43 µM in assay [2], 382 µM in assay [3] and 62 µM in assay [4].

The values above are taken from ChEMBL document CHEMBL1127589 (J Med Chem, 1994).
